Published values from different studies.
Compare with care: the assays were run in different laboratories. In brackets after ≈: the same amount, converted by molar mass.

| Structure (SMILES) | tested on | test | system | setting | measurement | result |
| --- | --- | --- | --- | --- | --- | --- |
| CCCCCCCCCCCCCCCCCCOc1ccccc1CC(=O)OCC[N+]1(C)CCCCC1 | HOP-62 | cell growth or viability, SRB | – | 10 µM | inhibition | 30% |
| O=C(NCCc1ccccn1)c1ccc(-c2nc3ccc4[nH]ncc4c3c3c2CCCC3)cc1 | K562 | cell growth or viability, resazurin | – | 72 h | GI50 | 8400 nM |
| CCCCCCCCCCCCCCCCCCOc1cccc(CC(=O)OCC[N+](CC)(CC)CC)c1 | HOP-92 | cell growth or viability, SRB | – | 10 µM | inhibition | 47.7% |
| Cc1ccc2[nH]nc(-c3nnc(Nc4ccc(Cl)cc4)s3)c2c1 | Staphylococcus epidermidis | microbial growth | ATCC12228 | – | MIC | 133 µg/mL (≈ 389 µM) |
| O=C(NCCN1CCCC1)c1ccc(-c2nc3ccc4[nH]ncc4c3c3c2CCCC3)cc1 | K562 | cell growth or viability, resazurin | – | 72 h | GI50 | 2700 nM |
| O=C(Nc1cccc(Br)c1)c1cccc(S(=O)(=O)N2CCCCCC2)c1 | OCI-Ly1 | cell growth or viability, ATP luminescence | – | 0.1 µM, 5 days | viability | 178% |
| CC[C@H]1OC(=O)[C@H](C)[C@@H](O[C@H]2C[C@@](C)(OC)[C@@H](O)[C@H](C)O2)[C@H](C)[C@@H](O[C@@H]2O[C@H](C)C[C@H](N(C)C)[C@H]2O)[C@](C)(O)C[C@@H](C)/C(=N\OCOCCOC)[C@H](C)[C@@H](O)[C@]1(C)O | Staphylococcus epidermidis | microbial growth | – | clinical isolate | MIC50 | 32 µg/mL (≈ 38.2 µM) |
| CCc1nc(C(N)=O)c(Nc2ccc(N3CCC(N4CCN(C)CC4)CC3)c(OC)c2)nc1NC1CCOCC1 | K562 | cell growth or viability, resazurin | – | 72 h | GI50 | 2300 nM |
| O=C(/C=C/c1cccc(C(=O)NO)c1)NO | OCI-Ly1 | cell growth or viability, ATP luminescence | – | 0.5 µM, 5 days | viability | 108% |
| CC(=O)NC[C@H]1CN(c2ccc(N3CCOCC3)c(F)c2)C(=O)O1 | Staphylococcus epidermidis | microbial growth | – | clinical isolate | MIC90 | 2 µg/mL (≈ 5.93 µM) |
| COC(=O)CNC(=O)C(=O)OC | OCI-Ly1 | cell growth or viability, ATP luminescence | – | 1 µM, 5 days | viability | 146% |
| CC1(C)S[C@@H]2[C@H](NC(=O)[C@H](N)c3ccccc3)C(=O)N2[C@H]1C(=O)O | Staphylococcus epidermidis | microbial growth | – | clinical isolate | MIC50 | 8 µg/mL (≈ 22.9 µM) |
| O=C(NO)c1ccc(CC(=O)N(CCO)c2ccccc2)cc1 | OCI-Ly1 | cell growth or viability, ATP luminescence | – | 0.5 µM, 5 days | viability | 93.8% |
| O=C(NC1CCCCC1)c1ccc(-c2nc3ccc4[nH]ncc4c3c3c2CCCC3)cc1 | K562 | cell growth or viability, resazurin | – | 72 h | GI50 | > 10000 nM |
| C=C[C@]1(C)C[C@@H](OC(=O)CS[C@@H]2C[C@H]3CC[C@@H](C2)N3C)[C@]2(C)[C@H](C)CC[C@]3(CCC(=O)[C@H]32)[C@@H](C)[C@@H]1O | Staphylococcus epidermidis | microbial growth | MRSE | clinical isolate | MIC90 | 0.0625 µg/mL (≈ 0.121 µM) |
| CN(C)CCN(C)C(=O)c1ccc(-c2nc3ccc4[nH]ncc4c3c3c2CCCCC3)nc1 | K562 | cell growth or viability, resazurin | – | 72 h | GI50 | > 10000 nM |
| CCCCCCCCCCCCCCCCCCOc1ccccc1CC(=O)OCCC[N+](C)(C)C | HOP-62 | cell growth or viability, SRB | – | 10 µM | inhibition | 32.9% |
| O=C(Nc1ccc(Cl)cc1)C1CCCN(C(=O)c2cc(C(F)(F)F)cc(C(F)(F)F)c2)C1 (racemic) | OCI-Ly1 | cell growth or viability, ATP luminescence | – | 0.5 µM, 5 days | viability | 137% |

| Structure (SMILES) | tested on | test | system | setting | measurement | result |
| --- | --- | --- | --- | --- | --- | --- |
| Cc1ccc2[nH]nc(-c3nnc(Nc4ccc([N+](=O)[O-])cc4)s3)c2c1 | Staphylococcus epidermidis | microbial growth | ATCC12228 | – | MIC | 135 µg/mL (≈ 382 µM) |
| Cc1n[nH]c2ccc3nc(-c4ccc(C(=O)NCCN(C)C)cc4)c4c(c3c12)CCCCC4 | K562 | cell growth or viability, resazurin | – | 72 h | GI50 | 2900 nM |
| CCCCCCCCCCCCCCCCCCOc1cccc(CC(=O)OCC[N+]2(C)CCOCC2)c1 | HOP-92 | cell growth or viability, SRB | – | 10 µM | inhibition | 13.9% |
| CN[C@H](CC(C)C)C(=O)N[C@H]1C(=O)N[C@@H](CC(N)=O)C(=O)N[C@H]2C(=O)N[C@H]3C(=O)N[C@H](C(=O)N[C@H](C(=O)O)c4cc(O)cc(O)c4-c4cc3ccc4O)[C@H](O)c3ccc(c(Cl)c3)Oc3cc2cc(c3O[C@@H]2O[C@H](CO)[C@@H](O)[C@H](O)[C@H]2O[C@H]2C[C@](C)(N)[C@H](O)[C@H](C)O2)Oc2ccc(cc2Cl)[C@H]1O | Staphylococcus epidermidis | microbial growth, broth dilution | – | clinical isolate | MIC90 | 2 µg/mL (≈ 1.38 µM) |
| CCCCCCCCCCCCCCCCCCOc1cccc(CC(=O)OCCC[N+](C)(C)C)c1 | HOP-92 | cell growth or viability, SRB | – | 10 µM | inhibition | 22.4% |
| CC(=O)OC[C@H]1O[C@@H](n2cnc(N)nc2=O)[C@H](OC(C)=O)[C@@H]1OC(C)=O | OCI-Ly1 | cell growth or viability, ATP luminescence | – | 1 µM, 5 days | viability | 153% |
| Cc1n[nH]c2ccc3nc(-c4ccc(C(=O)NCCN(C)C)nc4)c4c(c3c12)CCCCC4 | K562 | cell growth or viability, resazurin | – | 72 h | GI50 | 8500 nM |
| Cc1cc(O)cc(Nc2nnc(-c3n[nH]c4ccc(C)cc34)s2)c1 | Staphylococcus epidermidis | microbial growth | ATCC12228 | – | MIC | 201 µg/mL (≈ 596 µM) |
| O=C(CCCCCCC(=O)Nc1ccccc1)NO | OCI-Ly1 | cell growth or viability, ATP luminescence | – | 0.5 µM, 5 days | viability | 74.3% |
| Cc1ccc2[nH]nc(-c3nnc(Nc4ccc(O)cc4)s3)c2c1 | Staphylococcus epidermidis | microbial growth | ATCC12228 | – | MIC | 140 µg/mL (≈ 432 µM) |
| CN(C)CCNC(=O)c1ccc(-c2nc3ccc4[nH]ncc4c3c3c2CCCCC3)cc1 | K562 | cell growth or viability, resazurin | – | 72 h | GI50 | 1500 nM |
| CC[C@H]1OC(=O)[C@H](C)[C@@H](O[C@H]2C[C@@](C)(OC)[C@@H](O)[C@H](C)O2)[C@H](C)[C@@H](O[C@@H]2O[C@H](C)C[C@H](N(C)C)[C@H]2O)[C@](C)(O)C[C@@H](C)CN(C)[C@H](C)[C@@H](O)[C@]1(C)O | Staphylococcus epidermidis | microbial growth | ATCC12228 | – | MIC | < 98 µg/mL |
| CCCCCCCCCCCCCCCCCCOc1ccc(CC(=O)OCC[N+]2(C)CCCCC2)cc1 | HOP-92 | cell growth or viability, SRB | – | 10 µM | inhibition | 2.18% |
| COc1c(N2C[C@@H]3CCCN[C@@H]3C2)c(F)cc2c(=O)c(C(=O)O)cn(C3CC3)c12 | Staphylococcus epidermidis | microbial growth, broth dilution | – | clinical isolate | MIC90 | 2 µg/mL (≈ 4.98 µM) |
| CCCCCCCCCCCCCCCCCCOc1ccc(CC(=O)OCC[N+](CC)(CC)CC)cc1 | HOP-92 | cell growth or viability, SRB | – | 10 µM | inhibition | 13.3% |
| Cc1ccc2[nH]nc(-c3nnc(Nc4ccc(F)cc4)s3)c2c1 | Staphylococcus epidermidis | microbial growth | ATCC12228 | – | MIC | 123 µg/mL (≈ 377 µM) |
| CCCCCCCCCCCCCCCCCCOc1cccc(CC(=O)OCC[N+]2(C)CCCC2)c1 | HOP-92 | cell growth or viability, SRB | – | 10 µM | inhibition | 30% |
| O=C(CCCCCCSc1ccc2ccccc2c1)NO | OCI-Ly1 | cell growth or viability, ATP luminescence | – | 0.5 µM, 5 days | viability | 173% |
